Source: PubChem BioAssay (several laboratories)
Compounds with a hit are over-represented: about 5.5% of the library has one in this group of screens.
Ecoli WT expand: growth inhibitors of E. coli BW25113 wild type | OD600 absorbance | growth inhibition, % at 100 µM | hit rate 0.15% among 98,000;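 active = growth inhibition above about 50% at one test dose, limit read from the data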;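 also: growth measured after 20 h incubation at 37 °C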
HePTP inh: blocks human HePTP tyrosine phosphatase. inhibition, % at 20 µM. hit rate 0.64% among 110,000. recombinant HePTP phosphatase activity, OD absorbance. P35236; in the data active = inhibition above about 50%;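 also: plate controls were vehicle for no effect and reference inhibitor for full effect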
PostGolgi ctrl: yeast control strain growth, post-Golgi counter-screen | inhibition, % at 10 µM | hit rate 5% among 98,000 | efflux-deficient yeast background strain, growth absorbance A615, 16 h
PLAP act: human PLAP activation | purified PLAP enzyme, luminescent substrate read-out; active compounds read high | activation fold at 20 µM | hit rate 1.2% among 96,000; in the data active = activation fold above about 2
Target sequence (P05187 whole entry, looked up): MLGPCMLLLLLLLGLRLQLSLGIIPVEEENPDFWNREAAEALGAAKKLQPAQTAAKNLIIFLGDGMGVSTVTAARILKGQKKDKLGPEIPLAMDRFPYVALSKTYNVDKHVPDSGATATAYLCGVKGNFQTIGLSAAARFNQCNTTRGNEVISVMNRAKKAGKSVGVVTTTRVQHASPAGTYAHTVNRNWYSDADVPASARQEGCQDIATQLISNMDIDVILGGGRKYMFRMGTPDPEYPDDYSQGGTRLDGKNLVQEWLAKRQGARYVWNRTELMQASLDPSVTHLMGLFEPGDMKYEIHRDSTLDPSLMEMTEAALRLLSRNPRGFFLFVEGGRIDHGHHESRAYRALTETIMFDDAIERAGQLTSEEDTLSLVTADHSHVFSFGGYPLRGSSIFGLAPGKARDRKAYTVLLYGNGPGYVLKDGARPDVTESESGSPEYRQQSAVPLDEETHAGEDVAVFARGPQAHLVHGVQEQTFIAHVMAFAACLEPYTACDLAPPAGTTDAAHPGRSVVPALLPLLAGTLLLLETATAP
tolC growth inh: growth inhibitors of E. coli BW25113 tolC mutant | OD615 | growth inhibition, % at 10 µM (by protocol) | hit rate 2.2% among 65,000;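 active = growth inhibition at or above a cutoff equal to the mean over every tested compound plus 3 SD, cut at about 60% in these data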;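 also: growth measured after 20 h incubation at 37 °C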
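Test system: E. coli BW25113 ΔtolC::kan bacteria; incubation: 37 °C, 20 h exposure; medium: LB broth supplemented with 50 µg/mL kanamycin; read-out basis: percent growth inhibition; signal: A615 absorbance measurement; compound: 10 µM final, single dose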
PostGolgi yeast: growth inhibition of a yeast mutant, post-Golgi transport screen; post-Golgi transport phenotypic cell assay; inhibition, % at 10 µM; hit rate 0.9% among 98,000; AID 739;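 also: yeast cells grown in 1536-well plates; yeast grown about 18 h at 30C before absorbance read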
Active calls of the source: *. Rule as the data show it, unless noted: active = inhibition above about 30%; inactive = the rest.

For Cn1c(/C=C/c2ccc([N+](=O)[O-])o2)nc2ccccc2c1=O the results were Ecoli WT expand 65*, PostGolgi ctrl 41*, PLAP act 1.2 and PostGolgi yeast 62*.
CC(C)c1ccc(NC(=O)CN(CCc2ccccc2)S(=O)(=O)c2ccccc2)cc1 was read as HePTP inh 2.
COc1ccc(NC(=O)N(C2CCCCC2)C2CCN(C(C)C)CC2)c(OC)c1 was read as Ecoli WT expand 0, HePTP inh 3, PostGolgi ctrl 3, PLAP act 1.4, tolC growth inh -28 and PostGolgi yeast 12.
`N#Cc1c(C(F)(F)F)cc(-c2ccccc2)nc1SCc1nc(N)nc(N2CCOCC2)n1` gave Ecoli WT expand -1, HePTP inh 11, PostGolgi ctrl 45*, PLAP act 1.5, tolC growth inh 0 and PostGolgi yeast -2.
Screening Cc1ccc(/C(O)=C2\C(=O)C(=O)N(c3ccc(O)cc3)C2c2cccc([N+](=O)[O-])c2)cc1 (stereo not given) returned HePTP inh -22.
O=c1c2ccccc2nc(SCc2nc3ccccc3s2)n1Cc1ccco1 was read as Ecoli WT expand -16, HePTP inh -11, PostGolgi ctrl 14, PLAP act 1.3, tolC growth inh 8 and PostGolgi yeast 5.
`CC1=C(C(=O)Nc2ccc(Br)cc2)C(c2ccc(F)cc2)NC(=S)N1` (stereo not given) gave HePTP inh 9.
Screening CC1=C(C(=O)Nc2ccc(C)cc2)C(c2ccc(C)cc2)NC(=S)N1 (stereo not given) returned HePTP inh -1.
CCOc1ccc(-c2nnc(NC(=O)c3ccc(OCC(C)C)c(OC)c3)o2)cc1 was read as Ecoli WT expand 9, HePTP inh 16, PostGolgi ctrl 4, PLAP act 1.1, tolC growth inh 100* and PostGolgi yeast 18.
Screening O=C(c1ccncc1)N1CCN(C(c2ccccc2)c2ccccc2)CC1 returned HePTP inh -5.
O=C(C(c1ccccc1)c1ccccc1)N1CCN(Cc2ccc(Br)cc2)CC1 was read as Ecoli WT expand -7, PostGolgi ctrl 51*, PLAP act 0.9 and PostGolgi yeast 9.
`Cc1ccc(NC(=O)NC2CCCN2S(=O)(=O)c2ccc(Cl)cc2)cc1` (stereo not given) gave Ecoli WT expand 2, PostGolgi ctrl 33*, PLAP act 1.9 and PostGolgi yeast -8.
For CCN(CC)c1ccc(-c2nc3cnccn3c2NC2CCCC2)cc1 the results were Ecoli WT expand -7, PostGolgi ctrl 35*, PLAP act 1.3 and PostGolgi yeast -8.
`Cc1ccc(Cl)cc1N1CCN(C(=O)COc2ccc(S(=O)(=O)NC(C)C)cc2)CC1` gave Ecoli WT expand -14, HePTP inh -4, PostGolgi ctrl 2, PLAP act 1.7, tolC growth inh 63* and PostGolgi yeast -12.
For C=CCn1c(SCC(=O)N2CCc3ccccc3C2)nc2ccccc2c1=O the results were Ecoli WT expand -18, PostGolgi ctrl 49*, PLAP act 1.3 and PostGolgi yeast -6.
Screening O=C(c1ccccc1F)N1CCN(Cc2ccc(Cl)cc2)CC1 returned HePTP inh -10.
Screening COc1ccc(C(=O)Nn2cnc3scc(-c4cccs4)c3c2=O)c(O)c1 returned Ecoli WT expand -5, HePTP inh -4, PostGolgi ctrl 24, tolC growth inh 75* and PostGolgi yeast 2.
`COc1cccc(-c2nnc(NC(C)=O)o2)c1` gave HePTP inh -2 and tolC growth inh 2.
`COc1ccc(NC(=O)CC2CCCCC2)cc1` gave HePTP inh 12.
For O=C(COc1ccc(-c2nnc(N3CCCCC3)c3ccccc23)cc1)N1CCCCC1 the results were Ecoli WT expand 6, HePTP inh 15, PostGolgi ctrl 15, tolC growth inh 19 and PostGolgi yeast -1.
`Cc1ccc(CSc2nnnn2-c2ccccc2)cc1` gave HePTP inh -1.
Screening CCCCCCCCCCSc1n[nH]c(NC(C)=O)n1 returned Ecoli WT expand 0, PostGolgi ctrl 4, PLAP act 2.9* and PostGolgi yeast -2.
Screening O=C(Nc1cc(C(F)(F)F)cc(C(F)(F)F)c1)c1ccc([N+](=O)[O-])o1 returned HePTP inh 2.
`Cc1[nH]nc2c1/C(=N\O)CC(C)(C)C2` gave Ecoli WT expand 8, HePTP inh 6, PostGolgi ctrl 39*, PLAP act 0.9, tolC growth inh -6 and PostGolgi yeast -2.
COc1ccc(C2C=C(c3ccc(Br)cc3)Nc3nc(N4C(=O)CCC4=O)nn32)cc1 (stereo not given) was read as Ecoli WT expand -8, HePTP inh -15, PostGolgi ctrl 3, PLAP act 1.9, tolC growth inh 29 and PostGolgi yeast 0.
For O=C(C1CCCO1)N1CCN(Cc2c(O)ccc3ccccc23)CC1 (stereo not given) the results were Ecoli WT expand 2, PostGolgi ctrl -5, PLAP act 2.4* and PostGolgi yeast 0.
CCCC1=NN2C(=N)/C(=C/c3ccc(-c4ccc([N+](=O)[O-])cc4Br)o3)C(=O)N=C2S1 was read as HePTP inh 76*.
For C/C(=N/OCc1nc2c3c4c(sc3ncn2n1)CCCC4)c1ccc(C)cc1 the results were HePTP inh -3.
`CN(Cc1ccccc1)S(=O)(=O)c1ccc(C(=O)Nc2nnc(C3CC3)o2)cc1` gave Ecoli WT expand -1, HePTP inh 10, PostGolgi ctrl 20, PLAP act 1.1, tolC growth inh 100* and PostGolgi yeast -7.
`O=S(=O)(c1ccc(N2CCC(c3ccc(Cl)cc3)=N2)cc1)N(CCO)CCO` gave Ecoli WT expand -17, PostGolgi ctrl 19, PLAP act 2.2* and PostGolgi yeast -4.
CCCCOc1ccc(/C=C2\SC(=S)N(C(C)C(=O)O)C2=O)cc1OC (stereo not given) was read as HePTP inh 11.
CCOC(=O)c1c(C)n(C)c2ccc(OC)c(NC(=O)CN3CCN(C4CCCCC4)CC3)c12 was read as Ecoli WT expand 2, PostGolgi ctrl -16, PLAP act 2* and PostGolgi yeast 0.
Screening Cc1cnn(CCC(=O)NNC(=S)Nc2ccc(F)cc2)c1 returned Ecoli WT expand 14, PostGolgi ctrl -8, PLAP act 2.3* and PostGolgi yeast 3.
For CCc1ccc(NC(=O)CSC2=C(C#N)C(c3ccco3)C3=C(CCCC3=O)N2)cc1 (stereo not given) the results were Ecoli WT expand -2, HePTP inh 6, PostGolgi ctrl 5, PLAP act 0.9, tolC growth inh 10 and PostGolgi yeast 0.
Screening COc1cc(OC)c(OC)cc1/C=N/N(C)c1ccccc1 returned Ecoli WT expand -1, PostGolgi ctrl 45*, PLAP act 1.2 and PostGolgi yeast 2.
For Cc1ccccc1CSc1nsc(N)n1 the results were Ecoli WT expand 20, PostGolgi ctrl 10, PLAP act 1.1 and PostGolgi yeast 11.
For CCOc1ccc(-c2cc(C(=O)NC3CCCC3)c3ccccc3n2)cc1 the results were HePTP inh -4.
For O=C(CN1CCOCC1)Nc1c2c(nc3ccccc13)N(Cc1ccccc1)CC2 the results were Ecoli WT expand 0, HePTP inh 7, PostGolgi ctrl 1, PLAP act 1.4, tolC growth inh -15 and PostGolgi yeast 7.
